# Published values of several laboratories.
# Cell line: HCT-116
# Read-out: cell growth or viability
SMILES,assay,conditions,IC50
CCOC(=O)c1cc(C)n(Cn2cnc3ccccc32)n1,MTT,24 h,47.9 µM
N#Cc1ccc(-c2cc(CNc3cccc4cccnc34)on2)cc1,MTS,72 h,> 100 µM
CC(=O)OC[C@H]1O[C@@H](n2cc(Cn3c(C(=O)/C=C/c4ccc(F)cc4)nc4ccccc43)nn2)[C@H](OC(C)=O)[C@@H](OC(C)=O)[C@H]1OC(C)=O,LDH,48 h,6.49 µM
O=C1CS/C(=N\c2ccccc2O)N1c1nnc(-c2ccc(C(F)(F)F)cc2/N=C2\SCC(=O)N2c2ccccc2O)s1,MTT,,40.5 µM
O=[N+]([O-])c1cc(Br)c(O)c(C=NNc2ccc(C(F)(F)F)cc2)c1,MTT,24 h,9.42 µM
Cc1cccc(NC(=O)Cn2cc(COc3ncnc4[nH]cnc34)nn2)c1,MTT,,55.3 µM
O=C1C(=Nc2ccc(Cl)cc2)c2ccccc2N1Cc1cccc(Cl)c1,MTT,48 h,7.71 µM
O=[N+]([O-])c1cc(Br)c(O)c(C=NNc2ccc(Br)cc2)c1,MTT,24 h,15.3 µM
O=C1CS/C(=N\c2cc(C(F)(F)F)ccc2-c2nnc(N3C(=O)CS/C3=N\c3cccc(Cl)c3)s2)N1c1cccc(Cl)c1,MTT,,57.1 µM
Cc1nnc(-c2nn(Cc3ccc(Cl)cc3Cl)c3ccccc23)o1,,48 h,48.4 µM
COc1cc([C@@H]2c3cc4c(cc3[C@@H](O[C@@H]3O[C@@H]5CO[C@@H](C)O[C@H]5[C@H](O)[C@H]3O)[C@H]3COC(=O)[C@H]23)OCO4)cc(OC)c1O,SRB,72 h,2.4 µM
FC(F)(F)c1ccc(-c2nnc(-c3nn(Cc4ccc(Cl)cc4Cl)c4ccccc34)o2)cc1,,48 h,323 µM
CC(=O)O[C@@H]1[C@@H](OC(C)=O)[C@H](OC(C)=O)CO[C@H]1n1cc(Cn2c(C(C)=O)nc3ccccc32)nn1,LDH,48 h,7.74 µM
O=C1/C(=C/c2ccc(O)cc2O)NC(=S)N1c1ccccc1,MTT,,91.3 µg/mL
O=[N+]([O-])c1ccc(O)c(C=NNc2ccc(C(F)(F)F)cc2)c1,MTT,24 h,11.3 µM
FC(F)(F)c1ccc(-c2cc(COc3cc(C(F)(F)F)nc4ccccc34)on2)cc1,MTS,72 h,> 100 µM
CC(C)CNC(=S)N/N=C/c1cccc2cc3ccccc3nc12,MTT,48 h,> 50 µM
O=C1C(=Nc2ccccc2I)c2ccccc2N1Cc1ccc(Br)cc1,MTT,48 h,1.33 µM
c1ccc(-c2noc(-c3nn(Cc4ccncc4)c4ccccc34)n2)cc1,,48 h,47.5 µM
CN1CCC(NC2CCc3[nH]c4c(C(N)=O)ccc(-c5ccccc5Cl)c4c3C2)CC1 (centres unmarked),,96 h,0.00023 µM
Cc1cc(NS(=O)(=O)c2ccc(NC(=O)/C(C#N)=C/c3ccc(N4CCOCC4)cc3)cc2)no1,MTT,48 h,67.8 µM
O=C1CS/C(=N\c2cc(C(F)(F)F)ccc2-c2nnc(N3C(=O)CS/C3=N\c3ccc(F)c(O)c3)s2)N1c1ccc(F)c(O)c1,MTT,,21.2 µM
O=c1cc(OCc2cc(-c3ccccn3)no2)c2ccccc2o1,MTS,72 h,> 100 µM
COc1cccc(-c2cc(NCc3ccc4c(c3)OCO4)nc(N)n2)c1,,72 h,0.347 µM
Fc1ccc2c(-c3ncc(-c4ccccc4)o3)nn(Cc3ccccc3)c2c1,,48 h,82.6 µM
O=[N+]([O-])c1cc(Br)c(O)c(C=NNc2ccccc2)c1,MTT,24 h,11.7 µM
O=c1[nH]cc(F)c(=O)[nH]1,MTT,48 h,17 µM
OCn1ccnc1,MTT,24 h,10.7 µM
O=C1C(=Nc2ccc(Cl)cc2)c2ccccc2N1Cc1ccc([N+](=O)[O-])cc1,MTT,48 h,1.75 µM
O=c1cc(OCc2cc(-c3ccccc3)no2)c2ccccc2o1,MTS,72 h,> 100 µM
COc1ccc2c(-c3nc(-c4ccccc4)no3)nn(Cc3ccncc3)c2c1,,48 h,10.8 µM
COc1ccc(N=C2SCC(=O)N2c2nnc(-c3ccc(C(F)(F)F)cc3N=C3SCC(=O)N3c3ccc(OC)cc3)s2)cc1,MTT,,65.2 µM
O=P1(c2ccccc2)CCCCC1,MTT,72 h,> 100 µM
CC(C)c1ccc(/C=C2\N=C(SCC(=O)c3ccccc3)N(c3ccccc3)C2=O)cc1,MTT,,83.7 µg/mL
Cc1cc(C)n(Cn2cnc3ccccc32)n1,MTT,24 h,70.2 µM
O=C(C=Cc1cccs1)c1ccc(OCCCOc2ccc(C(=O)C=Cc3cccs3)cc2)cc1,MTT,48 h,30.7 µM
Cc1ccc(CN2C(=O)C(=Nc3c(C(C)C)cccc3C(C)C)c3ccccc32)cc1,MTT,48 h,30.9 µM
COc1ccc2c(-c3ncc(-c4ccccc4)o3)nn(Cc3ccccc3)c2c1,,48 h,80.9 µM
O=C1/C(=C/c2ccc3ccccc3c2O)NC(=S)N1c1ccccc1,MTT,,7.25 µg/mL
c1ccc(-c2cc(CNc3cccc4cccnc34)on2)cc1,MTS,72 h,> 100 µM
O=C(CCc1ccc(Cl)cc1)N1C(=O)C(=Nc2ccc(Cl)cc2Br)c2ccccc21,MTT,48 h,23.2 µM
COc1ccc(N(Cc2csc(-c3ccc(C)cc3)n2)C(=O)CCCCCC(=O)NO)cc1,MTT,72 h,1.19 µM
Clc1ccc(-c2cc(CNc3cccc4cccnc34)on2)c(Cl)c1,MTS,72 h,> 100 µM
O=C1C(=Nc2ccccc2I)c2ccccc2N1Cc1ccc([N+](=O)[O-])cc1,MTT,48 h,1.7 µM
Cc1cc2c(C(N)=O)cccc2n1-c1nc2c(c(NCc3ccccc3)n1)CCCN2,ATP luminescence,72 h,0.7 µM
O=C(CSc1nc2ccccc2s1)N/N=C/c1ccc(OCC(=O)Nc2cccc(Br)c2)cc1,MTS,72 h,> 100 µM
CCc1ccc(N=C2C(=O)N(Cc3ccccc3)c3ccccc32)cc1,MTT,48 h,0.9 µM
CONC(=O)c1cccc2c1cc(C)n2-c1nc2c(c(NCc3ccccc3)n1)CCCN2,ATP luminescence,72 h,0.7 µM
CCCNC(=S)N/N=C/c1cccc2cc3ccccc3nc12,MTT,48 h,43.3 µM
O=[N+]([O-])c1cc(I)c(O)c(C=NNc2ccc(Cl)cc2)c1,MTT,24 h,13.9 µM
CC(C)c1cccc(C(C)C)c1N=C1C(=O)N(Cc2ccc(Br)cc2)c2ccccc21,MTT,48 h,37.4 µM
O=C1CS/C(=N\c2ccccc2Cl)N1c1nnc(-c2ccc(C(F)(F)F)cc2/N=C2\SCC(=O)N2c2ccccc2Cl)s1,MTT,,57.9 µM
CONC(=O)Cc1c(C)n(-c2nc3c(c(NCc4ccccc4)n2)CCCN3)c2ccccc12,ATP luminescence,72 h,4.2 µM
COc1cccc(NC(=S)N/N=C/c2cccc3cc4ccccc4nc23)c1,MTT,48 h,49.6 µM
Cc1cc2c(C(N)=O)cccc2n1-c1nc2c(c(NCc3cccc(O)c3)n1)CCCN2,ATP luminescence,72 h,0.7 µM
O=C(C=Cc1ccc(OCCCCOc2ccc(C=CC(=O)c3cccs3)cc2)cc1)c1cccs1,MTT,48 h,278 µM
